Reference: ChEMBL document CHEMBL1155291, “Structure-activity relationship of dopaminergic halogenated 1-benzyl-tetrahydroisoquinoline derivatives” (Eur J Med Chem, 2009)

Assays:
[1] = Displacement of [3H]SCH23390 from dopamine D1-like receptor in Wistar rat striatal membrane after 1 hr by scintillation counting; assay type: cell membranes, Striatum
How it was run: (§1)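 Striatal membranes from female Wistar rats, 100 µg/mL, in Tris-ions buffer pH 7.4 (120 mM NaCl, 2 mM CaCl2, 5 mM KCl, 1 mM MgCl2, 0.1% ascorbic acid). Incubated 1 h at 23 °C with 0.25 nM [3H]-SCH23390 and competitor 10^-10 to 10^-4 M. Non-specific binding with 30 µM SK&F38393. Filtration, then scintillation counting. Ki from KD 0.36 nM. Mean ± SEM of 3–6 experiments.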

[2] = Displacement of [3H]raclopride from dopamine D2-like receptor in Wistar rat striatal membrane after 1 hr by scintillation counting; assay type: cell membranes, Striatum
How it was run: as §1, with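 “200” for “100”, “0.5” for “0.25”, “[3H]-raclopride” for “[3H]-SCH23390”, “50” for “30”, “apomorphine.” for “SK&F38393.”, “1.25” for “0.36”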

Rattus norvegicus = species: Rattus norvegicus; experiment: Selectivity ratio of Ki of Wistar rat dopamine D1-like receptor to Ki for Wistar rat dopamine D2-like receptor

Row | Structure (SMILES) | Ki [1] [nM] | pKi [1] | Ki [2] [nM] | pKi [2] | Ratio Ki (Rattus norvegicus)
1 | COc1cc2c(cc1Cl)CCNC2Cc1ccc(Cl)cc1Cl (stereo not given) | 11300 | 5.01 | 3300 | 5.51 | 3.4
2 | COc1cc2c(cc1Cl)CCN(C)C2Cc1ccc(Cl)cc1Cl (stereo not given) | 15100 | 4.84 | 6130 | 5.23 | 2.5
3 | COc1cc2c(cc1Cl)CCN(C)C2Cc1ccccc1Br (stereo not given) | 1320 | 5.89 | 1340 | 5.9 | 1
4 | COc1cc2c(cc1Cl)CCNC2Cc1ccccc1Br (stereo not given) | 1530 | 5.83 | 245 | 6.63 | 6.2
5 | CN1CCc2cc(Cl)c(O)cc2C1Cc1ccc(Cl)cc1Cl (stereo not given) | 241 | 6.71 | 269 | 6.64 | 0.9
6 | CN1CCc2cc(Cl)c(O)cc2C1Cc1ccccc1Br (stereo not given) | 65 | 7.21 | 18 | 7.76 | 3.6
7 | Oc1cc2c(cc1Cl)CCNC2Cc1ccccc1Br (stereo not given) | 110 | 7.06 | 46 | 7.39 | 2.4
8 | Oc1cc2c(cc1Cl)CCNC2Cc1ccc(Cl)cc1Cl (stereo not given) | 183 | 6.74 | 107 | 7 | 1.7
